A word on the inhibition: it is the drop in the measured response relative to a control, in per cent.

Experiment [1] addresses Hepatocyte growth factor receptor (Homo sapiens) (UniProt P08581). Put plainly: Inhibition of MET in human SKCO1 cells at 1 uM after 4 hrs using biotin labeled TGAKLPVK probe by mass-spectrometric analysis relative to control. Format: cell-based.
Experiment [2] concerns the target BMP-2-inducible protein kinase (Homo sapiens) (UniProt Q9NSY1). Put plainly: Inhibition of human BIKE (34 to 329 residues) expressed in bacterial expression system assessed as enzyme activity at 1 uM by KINOMEScan assay relative to control. More on the design: scale not given: the % may be the effect or the level left. The procedure, abridged:
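In vitro ATP-site competition binding assay (KinomeScan) across a panel of 456 kinases. Compound was tested at 1 and 10 μM. The read-out is the binding inhibition score relative to control.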

Experiment [3] has as its target Phosphatidylinositol 3-kinase catalytic subunit type 3 (Homo sapiens) (UniProt Q8NEB9). Put plainly: Binding affinity to PIK3C3 in human NCI-H23 cells at 1 uM by mass spectrometry based pull down assay. Format: cell-based.
Experiment [4] has as its target V-type proton ATPase subunit B, brain isoform (Homo sapiens) (UniProt P21281). Put plainly: Binding affinity to ATP6V1B2 in human NCI-H23 cells at 1 uM by mass spectrometry based pull down assay. It counts as cell-based.
The target in experiment [5] is Protein transport protein Sec23A (Homo sapiens) (UniProt Q15436). Put plainly: Binding affinity to SEC23A in human NCI-H358 cells at 1 uM by mass spectrometry based pull down assay. Format: cell-based.
For experiment [6], the target named is AP-2 complex subunit alpha-1 (Homo sapiens) (UniProt O95782). In words: Binding affinity to AP2A1 in human NCI-H358 cells at 1 uM by mass spectrometry based pull down assay. It counts as cell-based.
Experiment [7] concerns the target 80S Ribosome (Homo sapiens) (UniProt P08865+P42677+P62753+P15880+P23396+P61247+P62701+P22090+P46782+P62081+P62241+P46781+P46783+P62280+P25398+P62277+P62263+P62841+P62244+P62249+P08708+P62269+P39019+P60866+P63220+P62266+P62847+P62851+P62854+P62979+P62857+P62273+P62861+P39023+P36578+P46777+Q02878+P18124+P62424+P62917+P32969+P27635+P62906+P62913+P30050+P26373+P40429+P50914+P61313+P18621+Q07020+Q02543+P84098+P46778+P35268+P62829+P62750+P83731+P61254+P61353+P46776+P46779+P47914+P62888+P62899+P62910+P49207+P42766+P18077+Q9Y3U8+P83881+P61927+P61513+P63173+P62891+P62945+P05388+P05386). Put plainly: Binding affinity to RPL24 in human NCI-H23 cells at 1 uM by mass spectrometry based pull down assay. Format: cell-based.

For experiment [8], the target named is Dynamin-binding protein (Homo sapiens) (UniProt Q6XZF7). Put plainly: Binding affinity to DNMBP in human NCI-H23 cells at 1 uM by mass spectrometry based pull down assay. Format: cell-based.
Experiment [9] has as its target Signal transducer and activator of transcription 1-alpha/beta (Homo sapiens) (UniProt P42224). In words: Binding affinity to STAT1 in human NCI-H23 cells at 1 uM by mass spectrometry based pull down assay. It counts as cell-based.
Experiment [10] deals with F-actin-capping protein subunit beta (Homo sapiens) (UniProt P47756). Put plainly: Binding affinity to CAPZB in human NCI-H358 cells at 1 uM by mass spectrometry based pull down assay. Format: cell-based.
The target of experiment [11] is V-type proton ATPase catalytic subunit A (Homo sapiens) (UniProt P38606). In words: Binding affinity to ATP6V1A in human NCI-H358 cells at 1 uM by mass spectrometry based pull down assay. It counts as cell-based.
Experiment [12] has as its target Calponin-2 (Homo sapiens) (UniProt Q99439). Put plainly: Binding affinity to CNN2 in human NCI-H23 cells at 1 uM by mass spectrometry based pull down assay. It counts as cell-based.
Experiment [13] concerns the target T1, Dual specificity mitogen-activated protein kinase kinase 6 (Homo sapiens) (UniProt P52564).
T1 sequence (whole entry): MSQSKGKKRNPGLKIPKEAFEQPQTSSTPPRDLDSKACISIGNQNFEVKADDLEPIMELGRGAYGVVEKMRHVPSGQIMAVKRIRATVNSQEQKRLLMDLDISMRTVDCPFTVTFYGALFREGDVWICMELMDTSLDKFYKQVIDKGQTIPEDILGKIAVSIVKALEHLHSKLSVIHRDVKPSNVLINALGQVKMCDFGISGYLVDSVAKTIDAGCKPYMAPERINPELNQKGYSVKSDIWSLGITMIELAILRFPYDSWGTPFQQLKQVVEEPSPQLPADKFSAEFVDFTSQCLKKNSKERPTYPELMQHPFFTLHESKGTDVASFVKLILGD
In words: Binding affinity to MAP2K6 in human NCI-H358 cells at 1 uM by mass spectrometry based pull down assay. Format: cell-based.

Experiment [14] deals with Glycogen synthase kinase-3 beta (Homo sapiens) (UniProt P49841). Put plainly: Binding affinity to GSK3B in human NCI-H358 cells at 1 uM by mass spectrometry based pull down assay. Format: cell-based.
Experiment [15] concerns the target 5'-AMP-activated protein kinase catalytic subunit alpha-1 (Homo sapiens) (UniProt Q13131). Put plainly: Binding affinity to PRKAA1 in human NCI-H358 cells at 1 uM by mass spectrometry based pull down assay. Format: cell-based.
The target in experiment [16] is Cyclin-dependent kinase 4 (Homo sapiens) (UniProt P11802). Put plainly: Binding affinity to CDK4 in human NCI-H23 cells at 1 uM by mass spectrometry based pull down assay. It counts as cell-based.
Experiment [17] concerns the target T2, Mitogen-activated protein kinase kinase kinase 7 (Homo sapiens) (UniProt O43318).
T2 sequence (whole entry): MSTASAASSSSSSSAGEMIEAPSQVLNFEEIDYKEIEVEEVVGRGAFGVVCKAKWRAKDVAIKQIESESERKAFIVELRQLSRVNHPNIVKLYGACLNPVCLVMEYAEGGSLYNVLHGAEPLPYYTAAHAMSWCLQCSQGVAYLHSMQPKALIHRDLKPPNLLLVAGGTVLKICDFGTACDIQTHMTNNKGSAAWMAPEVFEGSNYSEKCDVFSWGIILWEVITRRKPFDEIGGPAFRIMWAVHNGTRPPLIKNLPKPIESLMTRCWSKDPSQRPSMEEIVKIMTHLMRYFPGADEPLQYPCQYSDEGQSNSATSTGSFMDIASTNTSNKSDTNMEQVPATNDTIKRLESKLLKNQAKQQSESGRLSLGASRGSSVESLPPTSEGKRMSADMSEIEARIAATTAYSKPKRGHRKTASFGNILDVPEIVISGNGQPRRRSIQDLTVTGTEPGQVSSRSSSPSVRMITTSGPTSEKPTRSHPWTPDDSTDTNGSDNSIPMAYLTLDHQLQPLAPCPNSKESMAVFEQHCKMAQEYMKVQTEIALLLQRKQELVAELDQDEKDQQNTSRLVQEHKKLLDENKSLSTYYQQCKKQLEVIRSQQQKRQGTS
Put plainly: Binding affinity to MAP3K7 in human NCI-H23 cells at 1 uM by mass spectrometry based pull down assay. It counts as cell-based.

Calls of active or inactive are those of the source. No cut-off for these calls is given here.

Chain of 5'-AMP-activated protein kinase catalytic subunit alpha-1 (Homo sapiens) (Q13131 whole entry, looked up): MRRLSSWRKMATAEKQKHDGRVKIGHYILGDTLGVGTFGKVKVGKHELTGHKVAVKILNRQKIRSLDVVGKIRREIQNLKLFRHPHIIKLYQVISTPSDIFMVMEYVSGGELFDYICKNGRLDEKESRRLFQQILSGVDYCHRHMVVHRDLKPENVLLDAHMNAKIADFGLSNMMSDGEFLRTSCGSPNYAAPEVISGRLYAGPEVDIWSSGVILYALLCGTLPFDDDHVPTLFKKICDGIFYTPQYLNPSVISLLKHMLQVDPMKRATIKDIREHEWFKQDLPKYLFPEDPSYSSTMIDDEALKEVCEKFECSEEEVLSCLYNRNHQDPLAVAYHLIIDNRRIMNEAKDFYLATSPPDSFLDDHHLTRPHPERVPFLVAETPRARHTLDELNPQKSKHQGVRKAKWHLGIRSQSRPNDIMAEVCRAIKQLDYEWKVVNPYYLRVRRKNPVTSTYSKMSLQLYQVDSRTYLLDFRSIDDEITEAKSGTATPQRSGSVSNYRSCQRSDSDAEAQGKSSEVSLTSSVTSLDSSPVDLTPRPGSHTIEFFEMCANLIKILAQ
Chain of Cyclin-dependent kinase 4 (Homo sapiens) (P11802 whole entry): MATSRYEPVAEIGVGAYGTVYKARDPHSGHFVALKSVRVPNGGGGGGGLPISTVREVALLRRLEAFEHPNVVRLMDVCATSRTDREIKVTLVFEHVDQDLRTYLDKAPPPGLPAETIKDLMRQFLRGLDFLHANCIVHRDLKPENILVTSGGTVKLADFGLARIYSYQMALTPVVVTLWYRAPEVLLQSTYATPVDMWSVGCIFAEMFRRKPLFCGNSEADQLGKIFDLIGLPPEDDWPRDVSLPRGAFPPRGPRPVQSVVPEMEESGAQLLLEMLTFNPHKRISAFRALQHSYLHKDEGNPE
Chain of Hepatocyte growth factor receptor (Homo sapiens) (P08581 whole entry, the tested form may be a part): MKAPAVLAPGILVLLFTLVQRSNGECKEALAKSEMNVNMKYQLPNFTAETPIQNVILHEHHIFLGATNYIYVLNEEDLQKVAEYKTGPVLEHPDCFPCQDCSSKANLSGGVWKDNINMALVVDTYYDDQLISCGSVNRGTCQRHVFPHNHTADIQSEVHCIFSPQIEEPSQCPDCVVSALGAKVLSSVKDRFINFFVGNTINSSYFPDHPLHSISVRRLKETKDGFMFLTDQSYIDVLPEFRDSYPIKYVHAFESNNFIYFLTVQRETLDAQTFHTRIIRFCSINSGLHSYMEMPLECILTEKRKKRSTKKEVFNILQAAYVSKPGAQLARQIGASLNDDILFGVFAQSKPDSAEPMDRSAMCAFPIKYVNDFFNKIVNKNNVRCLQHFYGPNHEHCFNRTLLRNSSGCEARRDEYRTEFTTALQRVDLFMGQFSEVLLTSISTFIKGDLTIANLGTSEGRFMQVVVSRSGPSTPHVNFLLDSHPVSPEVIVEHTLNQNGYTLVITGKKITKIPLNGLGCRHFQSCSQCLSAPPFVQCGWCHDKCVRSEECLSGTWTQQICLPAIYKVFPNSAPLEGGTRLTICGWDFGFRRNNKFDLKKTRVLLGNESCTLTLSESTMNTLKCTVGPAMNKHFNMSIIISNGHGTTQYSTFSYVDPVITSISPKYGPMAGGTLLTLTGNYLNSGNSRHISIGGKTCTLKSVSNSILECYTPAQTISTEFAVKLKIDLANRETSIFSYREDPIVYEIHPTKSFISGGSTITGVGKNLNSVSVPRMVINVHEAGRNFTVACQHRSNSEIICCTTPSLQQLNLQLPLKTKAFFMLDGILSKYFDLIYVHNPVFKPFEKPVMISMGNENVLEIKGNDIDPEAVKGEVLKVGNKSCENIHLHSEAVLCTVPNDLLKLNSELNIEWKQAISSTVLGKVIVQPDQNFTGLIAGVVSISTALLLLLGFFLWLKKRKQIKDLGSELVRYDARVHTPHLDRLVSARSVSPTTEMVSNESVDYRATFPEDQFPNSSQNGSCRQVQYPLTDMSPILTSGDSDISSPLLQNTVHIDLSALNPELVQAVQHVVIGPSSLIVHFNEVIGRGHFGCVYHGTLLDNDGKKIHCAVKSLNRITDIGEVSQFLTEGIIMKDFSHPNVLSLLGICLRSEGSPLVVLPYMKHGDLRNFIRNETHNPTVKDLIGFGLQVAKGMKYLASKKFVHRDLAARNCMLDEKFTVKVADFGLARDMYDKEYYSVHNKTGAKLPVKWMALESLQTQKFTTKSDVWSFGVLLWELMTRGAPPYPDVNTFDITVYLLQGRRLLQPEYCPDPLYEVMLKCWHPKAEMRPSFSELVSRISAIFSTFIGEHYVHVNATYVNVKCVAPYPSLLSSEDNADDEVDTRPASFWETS
Chain of Protein transport protein Sec23A (Homo sapiens) (Q15436 whole entry): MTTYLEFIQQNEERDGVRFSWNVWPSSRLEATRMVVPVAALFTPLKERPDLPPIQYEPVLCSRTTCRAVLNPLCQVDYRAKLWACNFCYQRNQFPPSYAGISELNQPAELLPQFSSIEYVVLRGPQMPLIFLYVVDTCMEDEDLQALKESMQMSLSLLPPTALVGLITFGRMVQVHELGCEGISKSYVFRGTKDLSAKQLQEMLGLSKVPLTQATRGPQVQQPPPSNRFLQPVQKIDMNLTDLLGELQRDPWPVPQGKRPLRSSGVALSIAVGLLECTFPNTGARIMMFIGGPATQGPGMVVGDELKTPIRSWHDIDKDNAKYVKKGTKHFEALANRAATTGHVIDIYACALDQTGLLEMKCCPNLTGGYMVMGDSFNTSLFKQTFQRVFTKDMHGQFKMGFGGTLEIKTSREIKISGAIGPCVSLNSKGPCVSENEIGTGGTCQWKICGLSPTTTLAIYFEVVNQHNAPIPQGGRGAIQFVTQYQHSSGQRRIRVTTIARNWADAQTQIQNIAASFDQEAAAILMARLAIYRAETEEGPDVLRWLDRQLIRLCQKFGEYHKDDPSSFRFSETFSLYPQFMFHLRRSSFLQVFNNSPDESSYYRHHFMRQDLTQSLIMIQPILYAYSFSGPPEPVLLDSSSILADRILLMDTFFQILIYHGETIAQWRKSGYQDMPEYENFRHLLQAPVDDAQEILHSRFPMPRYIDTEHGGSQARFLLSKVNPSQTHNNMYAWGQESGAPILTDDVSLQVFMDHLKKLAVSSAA
Chain of Glycogen synthase kinase-3 beta (Homo sapiens) (P49841 whole entry, looked up): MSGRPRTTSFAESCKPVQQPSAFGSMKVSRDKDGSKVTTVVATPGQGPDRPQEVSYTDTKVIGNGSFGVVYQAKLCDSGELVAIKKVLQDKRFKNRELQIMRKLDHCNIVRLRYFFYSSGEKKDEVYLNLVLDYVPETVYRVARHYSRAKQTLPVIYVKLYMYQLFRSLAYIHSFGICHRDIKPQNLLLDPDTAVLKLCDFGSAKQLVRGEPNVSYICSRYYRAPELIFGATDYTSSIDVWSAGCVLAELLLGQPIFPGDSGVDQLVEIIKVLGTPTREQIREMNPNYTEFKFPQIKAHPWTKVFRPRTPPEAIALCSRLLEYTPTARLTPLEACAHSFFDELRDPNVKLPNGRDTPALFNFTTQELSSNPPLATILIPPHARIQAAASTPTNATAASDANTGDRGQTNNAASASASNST
Chain of AP-2 complex subunit alpha-1 (Homo sapiens) (O95782 whole entry, one chain of several): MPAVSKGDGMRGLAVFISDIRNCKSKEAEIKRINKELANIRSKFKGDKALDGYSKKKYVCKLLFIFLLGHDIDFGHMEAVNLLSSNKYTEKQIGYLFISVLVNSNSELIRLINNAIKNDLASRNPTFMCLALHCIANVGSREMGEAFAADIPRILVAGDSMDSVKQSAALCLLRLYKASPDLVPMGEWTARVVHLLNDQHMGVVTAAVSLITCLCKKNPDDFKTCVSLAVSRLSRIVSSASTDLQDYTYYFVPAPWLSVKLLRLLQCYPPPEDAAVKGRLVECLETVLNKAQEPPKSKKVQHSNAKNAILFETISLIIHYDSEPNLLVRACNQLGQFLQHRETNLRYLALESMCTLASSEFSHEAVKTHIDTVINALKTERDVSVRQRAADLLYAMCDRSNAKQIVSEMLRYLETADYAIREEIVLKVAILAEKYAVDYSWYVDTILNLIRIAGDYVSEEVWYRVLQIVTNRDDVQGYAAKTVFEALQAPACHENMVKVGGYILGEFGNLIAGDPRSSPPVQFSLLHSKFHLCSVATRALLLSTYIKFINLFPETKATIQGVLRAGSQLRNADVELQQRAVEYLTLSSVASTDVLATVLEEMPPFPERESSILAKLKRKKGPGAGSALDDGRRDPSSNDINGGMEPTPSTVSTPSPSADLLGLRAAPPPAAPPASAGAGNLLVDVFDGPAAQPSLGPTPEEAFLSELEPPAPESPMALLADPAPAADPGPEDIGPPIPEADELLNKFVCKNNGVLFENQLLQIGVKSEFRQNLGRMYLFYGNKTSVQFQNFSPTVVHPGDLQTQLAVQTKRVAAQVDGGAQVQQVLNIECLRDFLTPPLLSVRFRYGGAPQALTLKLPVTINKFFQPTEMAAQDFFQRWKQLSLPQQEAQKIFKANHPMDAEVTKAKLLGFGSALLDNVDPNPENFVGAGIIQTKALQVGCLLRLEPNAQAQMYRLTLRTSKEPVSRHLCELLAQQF
Chain of V-type proton ATPase catalytic subunit A (Homo sapiens) (P38606 whole entry): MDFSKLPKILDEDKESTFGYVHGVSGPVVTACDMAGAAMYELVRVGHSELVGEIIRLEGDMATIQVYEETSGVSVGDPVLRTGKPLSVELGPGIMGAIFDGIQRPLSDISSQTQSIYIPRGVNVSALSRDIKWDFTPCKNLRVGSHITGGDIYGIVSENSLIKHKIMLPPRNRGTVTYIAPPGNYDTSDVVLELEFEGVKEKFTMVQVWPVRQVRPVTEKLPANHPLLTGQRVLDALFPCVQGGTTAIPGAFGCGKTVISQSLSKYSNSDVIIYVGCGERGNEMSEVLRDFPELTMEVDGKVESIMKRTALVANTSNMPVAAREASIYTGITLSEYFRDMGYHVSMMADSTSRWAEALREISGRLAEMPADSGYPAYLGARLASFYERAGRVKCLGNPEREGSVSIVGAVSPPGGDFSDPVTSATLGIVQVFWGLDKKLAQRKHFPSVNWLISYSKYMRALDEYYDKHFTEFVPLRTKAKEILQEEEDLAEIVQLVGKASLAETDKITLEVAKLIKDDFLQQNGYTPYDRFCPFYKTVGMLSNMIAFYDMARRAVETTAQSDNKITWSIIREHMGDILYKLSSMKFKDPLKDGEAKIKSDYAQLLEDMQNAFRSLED

As to `C=CC(=O)Nc1ccccc1Oc1nc(Nc2cnn(CCOC)c2)ncc1Cl`, the inhibition in [1] was -1.9%.

Turning to `COc1cc(O)c2c(c1)/C=C/C[C@H](O)[C@H](O)C(=O)/C=C\C[C@H](C)OC2=O`, the Activity in [2] was 68%.

Consider `C=CC(=O)Nc1ccccc1Nc1nc(Nc2ccc(N3CCN(CCOCCOCCOCCNC(=O)CCCC[C@@H]4SC[C@@H]5NC(=O)N[C@@H]54)CC3)cc2)ncc1Cl`, for which the result in experiment [3], in experiment [4], in [5], in [6], in experiment [7] and in [8] was Active. Moreover, the result in [9], in [10], in [11], in [12], in experiment [13] and in experiment [14] was Active. The result in experiment [15], in experiment [16] and in [17] was Active.

(Values after ChEMBL document CHEMBL4118021, “Studies of TAK1-centered polypharmacology with novel covalent TAK1 inhibitors” (Bioorg Med Chem, 2017).)
